According to ChEMBL document CHEMBL1671680, “Pradimicin S, a highly soluble nonpeptidic small-size carbohydrate-binding antibiotic, is an anti-HIV drug lead for both microbicidal and systemic use” (Antimicrob Agents Chemother, 2010):
The source made the active and inactive calls. The rule behind the calls is not given here.

How the values were obtained:
[1] = test system: Human immunodeficiency virus 1; experiment: Ratio of EC90 to EC50 for R5 tropic HIV-1 clade G isolate BCF-DIOUM infected in human PBMC; format: functional
Outline: (§1)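 PBMCs from healthy donors were PHA-stimulated (2 μg/ml, 3 days, 37°C), then seeded at 0.5 × 10^6 per well with compound dilutions in RPMI 1640 with 10% FCS and IL-2 (25 U/ml). Virus was added at 250 pg p24 or p27/ml final. On day 12, supernatant HIV-1 p24 or HIV-2 p27 was measured by ELISA, giving EC50 and EC90.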

PBMC [2] = experiment: Immunostimulatory activity against human PBMC assessed as IL-13 production at 21 uM after 72 hrs; format: functional, cell-based
Outline: (§2)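 Unstimulated PBMCs and PHA-blasts from three donors, in three independent experiments, cultured with test compound at 20 μg/ml (21 or 22 μM). Supernatants collected after 72 h. The cytokine profile was read on a Bio-Plex 27-plex human cytokine bead immunoassay, using beads coupled to cytokine-specific monoclonal antibodies and run per the kit instructions.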

[3] = test system: Human immunodeficiency virus 1; experiment: Antiviral activity against compound pretreated HIV-1 3B isolate 42 harboring gp120 mutant infected in human CEM cells assessed as inhibition of virus-induced cytopathicity after 3 to 4 days by microscopic analysis; format: functional, organism-based; settings: Human immunodeficiency virus 1, 3B isolate 42, CCRF-CEM
Outline: (§3)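 CEM or C8166 cells at 5 × 10^5/ml infected with HIV-1 at 100 CCID50 per ml, then mixed 1:1 with compound dilutions and held at 37°C for 3–4 days. Giant cells were counted microscopically at ×100 against untreated infected cultures. EC50 is the concentration cutting syncytium formation by 50%.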

PBMC [4] = experiment: Immunostimulatory activity against human PBMC assessed as RANTES production at 22 uM after 72 hrs; format: functional, cell-based; outline: as §2
[5] = Cytotoxicity against human HeLa cells after 3 to 4 days; format: cell-based
Outline: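 Cells seeded at 20,000–75,000 per well with compound dilutions, incubated 3–4 days at 37°C, and counted on a Coulter particle counter; CC50 is the concentration inhibiting proliferation by 50%.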

PBMC [6] = experiment: Immunostimulatory activity against human PBMC assessed as suppression of IL-15 production at 22 uM after 72 hrs; format: functional; outline: as §2
PBMC [7] = experiment: Immunostimulatory activity against human PBMC assessed as IL-6 production at 22 uM after 72 hrs; format: functional, cell-based; outline: as §2
PBMC [8] = experiment: Immunostimulatory activity against human PBMC assessed as suppression of IL-4 production at 21 uM after 72 hrs; format: functional; outline: as §2
PBMC [9] = experiment: Immunostimulatory activity against human PBMC assessed as TNF-alpha production at 21 uM after 72 hrs; format: functional, cell-based; outline: as §2
[10] = Antiviral activity against SIV mac251 infected in human Raji cells expressing DC-SIGN gene assessed as inhibition of virus capture by Raji cells after 60 mins by ELISA; format: functional, cell-based, Simian immunodeficiency virus - mac; settings: Simian immunodeficiency virus, 251, Raji, 1 h
PBMC [11] = experiment: Immunostimulatory activity against human PBMC assessed as IL-9 production at 21 uM after 72 hrs; format: functional, cell-based; outline: as §2
[12] = test system: Human immunodeficiency virus 1; experiment: Ratio of EC90 to EC50 for R5 tropic HIV-1 clade A isolate UG273 infected in human PBMC; format: functional; outline: as §1
PBMC [13] = experiment: Immunostimulatory activity against human PBMC assessed as FGF production at 21 uM after 72 hrs; format: functional, cell-based
Outline: (§4)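 PBMCs and PHA blasts from three donors (three independent experiments) cultured with 21 μM compound; supernatants collected at 72 h; cytokines quantified with the Bio-Plex human 27-plex bead immunoassay.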

PBMC [14] = experiment: Immunostimulatory activity against human PBMC assessed as MCP-1 production at 21 uM after 72 hrs; format: functional, cell-based; outline: as §2
PBMC [15] = experiment: Immunostimulatory activity against human PBMC assessed as IP-10 production at 21 uM after 72 hrs; format: functional, cell-based; outline: as §2
[16] = test system: Human immunodeficiency virus 2; experiment: Antiviral activity against HIV-2 ROD infected in human MT4 cells assessed as inhibition of virus-induced cytopathicity after 7 days by trypan blue staining; format: functional, organism-based; settings: Human immunodeficiency virus 2, ISOLATE ROD, MT4, 168 h
[17] = Binding affinity to HIV-1 HXB2 gp41 assessed as dissociation rate constant after 6 mins by SPR analysis in presence of 10 mM CaCl2; parameters: species or system Human immunodeficiency virus 1
[18] = test system: Human immunodeficiency virus 1; experiment: Antiviral activity against R5 tropic HIV-1 clade A isolate UG273 infected in human PBMC assessed as inhibition of viral replication […] by ELISA; format: functional, organism-based; settings: Human immunodeficiency virus 1, clade A isolate UG273
Outline: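 PBMCs from healthy donors were stimulated with PHA (2 μg/ml) for 3 days, then seeded at 0.5 × 10^6 cells/well in RPMI 1640 with 10% FCS, IL-2 (25 U/ml) and compound. Virus was added at a final 250 pg p24/ml. Supernatant was taken at day 12 for p24 antigen ELISA.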

PBMC [19] = experiment: Immunostimulatory activity against human PBMC assessed as suppression of IL-9 production at 21 uM after 72 hrs; format: functional; outline: as §2
PBMC [20] = experiment: Immunostimulatory activity against human PBMC assessed as suppression of IL-13 production at 21 uM after 72 hrs; format: functional; outline: as §2
PBMC [21] = experiment: Immunostimulatory activity against human PBMC assessed as IL-2 production at 22 uM after 72 hrs; format: functional, cell-based; outline: as §2
PBMC [22] = experiment: Immunostimulatory activity against human PBMC assessed as suppression of IL-15 production at 21 uM after 72 hrs; format: functional; outline: as §2
PBMC [23] = experiment: Immunostimulatory activity against human PBMC assessed as G-CSF production at 21 uM after 72 hrs; format: functional, cell-based; outline: as §4
PBMC [24] = experiment: Immunostimulatory activity against human PBMC assessed as RANTES production at 21 uM after 72 hrs; format: functional, cell-based; outline: as §2
PBMC [25] = experiment: Immunostimulatory activity against human PBMC assessed as suppression of IL-13 production at 22 uM after 72 hrs; format: functional; outline: as §2
[26] = Antiviral activity against SIV mac251 infected in human HUT78 cells assessed as prevention of syncytium formation between persistently SIV mac251-infected HUT-78 cells and uninfected CEM cells after 3 to 4 days by ELISA; format: functional, cell-based, Simian immunodeficiency virus - mac; settings: Simian immunodeficiency virus, 251, CCRF-CEM
PBMC [27] = experiment: Immunostimulatory activity against human PBMC assessed as IL-10 production at 21 uM after 72 hrs; format: functional, cell-based; outline: as §4
PBMC [28] = experiment: Immunostimulatory activity against human PBMC assessed as suppression of PDGF production at 22 uM after 72 hrs; format: functional
PBMC [29] = experiment: Immunostimulatory activity against human PBMC assessed as GM-CSF production at 21 uM after 72 hrs; format: functional, cell-based; outline: as §4
PBMC [30] = experiment: Immunostimulatory activity against human PBMC assessed as eotoxin production at 21 uM after 72 hrs; format: functional, cell-based
Outline: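 In three independent experiments, PBMCs and PHA-blasts from three donors were cultured with compound for 72 h. Supernatants were analysed with a bead-based 27-plex human cytokine immunoassay covering interleukins, chemokines, growth factors, IFN-γ and TNF-α.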

[31] = test system: Human immunodeficiency virus 1; experiment: Antiviral activity against HIV-1 3B infected in human CEM cells assessed as inhibition of virus-induced cytopathicity after 3 to 4 days by microscopic analysis; format: functional, organism-based; settings: Human immunodeficiency virus 1, 3B, CCRF-CEM; outline: as §3
PBMC [32] = experiment: Immunostimulatory activity against human PBMC assessed as suppression of G-CSF production at 21 uM after 72 hrs; format: functional; outline: as §2
PBMC [33] = experiment: Immunostimulatory activity against human PBMC assessed as IL-1ra production at 22 uM after 72 hrs; format: functional, cell-based; outline: as §2
[34] = Cytotoxicity against human PBMC cells after 3 to 4 days; format: cell-based

Row | Structure (SMILES) | Ratio [1] | Activity (PBMC [2]) | EC50 [3] [µM] | Activity (PBMC [4]) | CC50 [5] [µM] | fold change (FC) (PBMC [6]) | Activity (PBMC [7]) | fold change (FC) (PBMC [8]) | Activity (PBMC [9]) | IC50 [10] [µM] | Activity (PBMC [11]) | Ratio [12] | Activity (PBMC [13]) | Activity (PBMC [14]) | Activity (PBMC [15]) | EC50 [16] [µM] | Kd [17] [×10⁻² /s] | EC50 [18] [µM] | fold change (FC) (PBMC [19]) | fold change (FC) (PBMC [20]) | also measured
1 | CN[C@@H]1[C@H](O[C@@H]2OC[C@@H](O)[C@H](O)[C@H]2O)[C@@H](O)[C@H](O[C@H]2c3cc(C)c(C(=O)N[C@H](C)C(=O)O)c(O)c3-c3c(cc4c(c3O)C(=O)c3cc(OC)cc(O)c3C4=O)[C@@H]2O)O[C@@H]1C [PRADIMICIN A] | 2 | inactive | > 50 | inactive | > 50 | 2 | inactive | 2 | inactive | 16 | inactive | 2 | inactive | inactive | inactive | 5 | 2.91 | 5.9 | 2 | 2 | Activity (PBMC [21]): inactive; fold change (FC) (PBMC [22]): 2; Activity (PBMC [23]): inactive; Activity (PBMC [24]): inactive; fold change (FC) (PBMC [25]): 2; EC50 [26]: 4.3 µM; Activity (PBMC [27]): inactive; fold change (FC) (PBMC [28]): 2; Activity (PBMC [29]): inactive; Activity (PBMC [30]): inactive; EC50 [31]: 5.9 µM; fold change (FC) (PBMC [32]): 2; Activity (PBMC [33]): inactive; CC50 [34]: > 50 µM
2 | CN[C@@H]1[C@H](O[C@@H]2O[C@H](CO)[C@@H](O)[C@H](OS(=O)(=O)O)[C@H]2O)[C@@H](O)[C@H](O[C@H]2c3cc(C)c(C(=O)N[C@H](C)C(=O)O)c(O)c3-c3c(cc4c(c3O)C(=O)c3cc(OC)cc(O)c3C4=O)[C@@H]2O)O[C@@H]1C [PRADIMICIN S] | 2 | inactive | > 50 | inactive | > 230 | 2 | inactive | 2 | inactive | 16 | inactive | 2 | inactive | inactive | inactive | 4.7 | 2.71 | 15 | 2 | 2 | Activity (PBMC [21]): inactive; fold change (FC) (PBMC [22]): 2; Activity (PBMC [23]): inactive; Activity (PBMC [24]): inactive; fold change (FC) (PBMC [25]): 2; EC50 [26]: 12 µM; Activity (PBMC [27]): inactive; fold change (FC) (PBMC [28]): 2; Activity (PBMC [29]): inactive; Activity (PBMC [30]): inactive; EC50 [31]: 8.9 µM; fold change (FC) (PBMC [32]): 2; Activity (PBMC [33]): inactive; CC50 [34]: > 230 µM
